{"source": "ChEMBL document CHEMBL1123985", "about": "“Oral absorption of cephalosporin antibiotics. 1. Synthesis, biological properties, and oral bioavailability of 7-(arylacetamido)-3-chloro cephalosporins in animals” (J Med Chem, 1988)", "key": {"[1]": {"test": "Percent of urinary recovery in rats after, sc administration of single 20 mg/kg dose in solution (N,range)", "assay_type": "ADME, organism-based", "design": "dose 20 mg/kg, route subcutaneous", "details": "rat, urine, read-out: Recovery", "outline": "(§1)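 Male Wistar rats (200-300 g), jugular-cannulated, upper GI emptied by light cycle; 20 mg/kg in saline (6 mg/mL) sc or orally. Urine collected in wire-bottom cages, assayed by B. subtilis agar well method. Mean ± SD recovery with N and range; bioavailability = oral over mean sc recovery.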"}, "[2]": {"test": "Percent of urinary recovery in rats after, oral administration of single 20 mg/kg dose in solution (N,range)", "assay_type": "ADME, organism-based", "design": "dose 20 mg/kg, route oral", "details": "rat, urine, read-out: Recovery", "outline": "as §1"}, "[3]": {"test": "Bioavailability in rat", "assay_type": "ADME, organism-based", "details": "in vivo", "outline": "as §1"}, "Streptococcus pneumoniae [4]": {"test_system": "Streptococcus pneumoniae", "test": "Minimum inhibitory concentration against Park strain of Streptococcus pneumoniae"}, "[5]": {"test": "Oral bioavailability in mouse", "assay_type": "ADME, organism-based", "details": "in vivo", "outline": "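Male Cox mice given water and liquid diet overnight; 20 mg/kg in saline (2 mg/mL) sc or orally; urine from collection cages plus bladder contents over 2 h; activity by agar well assay with Bacillus subtilis ATCC 6633. Bioavailability from percent dose excreted in urine after oral vs parenteral dosing.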"}, "[6]": {"test": "Mean plasma levels in rats 2 hr after iv administration of 100 mg/kg of probenecid 5 min prior to test compound", "assay_type": "ADME, organism-based", "design": "dose 100 mg/kg, route intravenous", "details": "rat, read-out: Plasma levels", "outline": "(§2)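 Rats, jugular vein cannulated (two per group), test compound iv 20 mg/kg; probenecid 100 mg/kg iv 5 min before in treated groups. Heparinized plasma sampled at 5, 20, 40 min and 1, 2, 3 h, assayed microbiologically (B. subtilis agar well). AUC 0-3 h in μg min/mL; half-life in min.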"}, "[7]": {"test": "Mean plasma levels in rats 1 hr after iv administration of 100 mg/kg of probenecid 5 min prior to test compound", "assay_type": "ADME, organism-based", "design": "dose 100 mg/kg, route intravenous", "details": "rat, read-out: Plasma levels", "outline": "as §2"}, "Streptococcus pneumoniae [8]": {"test_system": "Streptococcus pneumoniae", "test": "Minimum inhibitory concentration against park strain of Streptococcus pneumoniae"}, "[9]": {"test": "Mean plasma levels in rats 20 min after iv administration of 100 mg/kg of probenecid 5 min prior to test compound", "assay_type": "ADME, organism-based", "design": "dose 100 mg/kg, route intravenous", "details": "rat, read-out: Plasma levels", "outline": "as §2"}, "[10]": {"test": "Mean plasma levels in rats at a time 5 min after iv administration of 100 mg/kg of probenecid 5 min prior to test compound", "assay_type": "ADME, organism-based", "design": "dose 100 mg/kg, route intravenous", "details": "rat, read-out: Plasma levels", "outline": "as §2"}, "[11]": {"test": "Mean plasma levels in rats 3h after intravenous administration of 20 mg/kg of compound", "assay_type": "ADME, organism-based", "design": "dose 20 mg/kg, route intravenous", "details": "rat, read-out: Plasma levels", "outline": "as §2"}, "[12]": {"test": "Area under plasma concentration vs time curve observed in Rhesus monkeys after, iv administration of single 30 mg/kg dose", "assay_type": "ADME, organism-based, Macaca mulatta", "design": "dose 30 mg/kg, route intravenous", "details": "rhesus monkey", "outline": "(§3)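 Rhesus monkeys, adult males, six animals per compound, each given drug orally and iv; fasted overnight. Single 30 mg/kg solution doses, by nasogastric tube (in water) or saphenous vein (in isotonic lactated Ringer). Plasma sampled at intervals, frozen at -70 °C, antibacterial activity by microbiological assay. AUC in μg min/mL; oral bioavailability from oral vs iv AUC.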"}, "[13]": {"test": "Area under plasma concentration vs time curve observed in rats for 0-3 h", "assay_type": "ADME", "design": "time < 3 hr", "details": "rat", "outline": "as §2"}, "Klebsiella aerogenes": {"test_system": "Klebsiella aerogenes", "test": "Minimum inhibitory concentration against EB17 strain of Enterobacter aerogenes", "assay_type": "functional"}, "[14]": {"test": "Minimum inhibitory concentration against sens CL strain of Haemophilus influenzae", "assay_type": "functional"}, "[15]": {"test_system": "Staphylococcus epidermidis", "test": "Minimum inhibitory concentration against 222 strain of Staphylococcus epidermidis", "assay_type": "functional"}, "Canis familiaris [16]": {"test_system": "Canis familiaris", "test": "Area under plasma concentration vs time curve observed in female mongrel dogs after, iv administration of single 15 mg/kg dose", "assay_type": "ADME, organism-based, Canis lupus familiaris", "design": "dose 15 mg/kg, route intravenous", "details": "dog, in vivo", "outline": "(§4)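 Six female mongrel dogs (14-23 kg) fasted overnight, bladder catheterized; single 15 mg/kg solution doses by stomach tube (in water, total 500 mL) or cephalic vein (saline or pH 6.0 NaCl/phosphate/acetate buffer). Plasma sampled at intervals; activity by disk-plate agar diffusion against E. coli MB 3804, standards in dog serum or buffer. AUC μg min/mL, mean ± SEM; BA from iv vs po AUC and urinary recovery.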"}, "[17]": {"test": "Dose in urine (24-h urine excretion) in female mongrel dogs after oral administration of single 15 mg/kg dose", "assay_type": "ADME, organism-based, Canis lupus familiaris", "design": "dose 15 mg/kg, route oral", "details": "dog", "outline": "(§5)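 Female mongrel dogs (n=6), bladder catheter; urine collected at intervals after single 15 mg/kg iv or oral solution dose, frozen; antibiotic activity by disk-plate agar diffusion against E. coli MB 3804 with standards in pH 6.0 buffer; percent of dose recovered in urine.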"}, "[18]": {"test": "Minimum inhibitory concentration against N9 strain of Shigella sonnei", "assay_type": "functional"}, "Streptococcus pyogenes [19]": {"test_system": "Streptococcus pyogenes", "test": "Minimum inhibitory concentration against Streptococcus pyogenes C203", "assay_type": "functional"}, "Salmonella": {"test_system": "Salmonella", "test": "Minimum inhibitory concentration against X514 strain of Salmonella", "assay_type": "functional"}, "[20]": {"test": "Oral bioavailability in Rhesus monkey", "assay_type": "ADME, organism-based, Macaca mulatta", "details": "in vivo", "outline": "as §3"}, "Staphylococcus aureus [21]": {"test_system": "Staphylococcus aureus", "test": "Minimum inhibitory concentration against 3055 strain of Staphylococcus aureus"}, "[22]": {"test": "Mean plasma levels in rats 40 min after iv administration of 100 mg/kg of probenecid 5 min prior to test compound", "assay_type": "ADME, organism-based", "design": "dose 100 mg/kg, route intravenous", "details": "rat, read-out: Plasma levels", "outline": "as §2"}, "[23]": {"test_system": "Staphylococcus epidermidis", "test": "Minimum inhibitory concentration against Epil strain of Staphylococcus epidermidis", "assay_type": "functional"}, "Canis familiaris [24]": {"test_system": "Canis familiaris", "test": "Area under plasma concentration vs time curve observed in female mongrel dogs after, oral administration of single 15 mg/kg dose", "assay_type": "ADME, organism-based, Canis lupus familiaris", "design": "dose 15 mg/kg, route oral", "details": "dog, in vivo", "outline": "as §4"}, "[25]": {"test": "Dose in urine (24-h urine excretion) in female mongrel dogs after iv administration of single 15 mg/kg dose", "assay_type": "ADME, organism-based, Canis lupus familiaris", "design": "dose 15 mg/kg, route intravenous", "details": "dog", "outline": "as §5"}, "[26]": {"test": "Area under plasma concentration vs time curve observed in Rhesus monkeys after oral administration of single 30 mg/kg dose", "assay_type": "ADME, organism-based, Macaca mulatta", "design": "dose 30 mg/kg, route oral", "details": "rhesus monkey", "outline": "as §3"}, "[27]": {"test": "Minimum inhibitory concentration against res 76 strain of Haemophilus influenzae", "assay_type": "functional"}, "Staphylococcus aureus [28]": {"test_system": "Staphylococcus aureus", "test": "Minimum inhibitory concentration against X1.1 strain of Staphylococcus aureus", "assay_type": "functional"}, "Streptococcus pyogenes [29]": {"test_system": "Streptococcus pyogenes", "test": "Minimum inhibitory concentration against C203 strain of Streptococcus pyogenes"}, "[30]": {"test": "Half-life of the compound", "assay_type": "ADME", "outline": "as §2"}}, "data": [{"compound": "Nc1nc(CC(=O)N[C@@H]2C(=O)N3C(C(=O)O)=C(Cl)CS[C@H]23)cs1", "values": [{"measurement": "dose excreted", "setting": "[1]", "value": 84.3, "unit": "%"}, {"measurement": "dose excreted", "setting": "[2]", "value": 16.2, "unit": "%"}, {"measurement": "bioavailability", "setting": "[3]", "value": 19.2, "unit": "%"}, {"measurement": "MIC", "setting": "Streptococcus pneumoniae [4]", "value": 0.25, "unit": "µg/mL"}, {"measurement": "bioavailability", "setting": "[5]", "value": 64, "unit": "%"}, {"measurement": "concentration at 2 h", "setting": "[6]", "value": 1800, "unit": "ng/mL"}, {"measurement": "concentration at 1 h", "setting": "[7]", "value": 9800, "unit": "ng/mL"}, {"measurement": "MIC", "setting": "Streptococcus pneumoniae [8]", "value": 0.5, "unit": "µg/mL"}, {"measurement": "concentration at 20 min", "setting": "[9]", "value": 32000, "unit": "ng/mL"}, {"measurement": "concentration at 5 min", "setting": "[10]", "value": 57500, "unit": "ng/mL"}, {"measurement": "concentration at 3 h", "setting": "[11]", "value": "< 1300", "unit": "ng/mL"}, {"measurement": "AUC", "setting": "[12]", "value": 50300, "unit": "ng·h/mL"}, {"measurement": "AUC at 3 h", "setting": "[13]", "value": 35400, "unit": "ng·h/mL"}, {"measurement": "MIC", "setting": "Klebsiella aerogenes", "value": 8, "unit": "µg/mL"}, {"measurement": "MIC", "setting": "[14]", "value": 1, "unit": "µg/mL"}, {"measurement": "MIC", "setting": "[15]", "value": 2, "unit": "µg/mL"}, {"measurement": "AUC", "setting": "Canis familiaris [16]", "value": 33200, "unit": "ng·h/mL"}, {"measurement": "dose excreted", "setting": "[17]", "value": 10, "unit": "%"}, {"measurement": "MIC", "setting": "[18]", "value": 4, "unit": "µg/mL"}, {"measurement": "MIC", "setting": "Streptococcus pyogenes [19]", "value": 0.125, "unit": "µg/mL"}, {"measurement": "MIC", "setting": "Salmonella", "value": 0.25, "unit": "µg/mL"}, {"measurement": "bioavailability", "setting": "[20]", "value": 4.2, "unit": "%"}, {"measurement": "MIC", "setting": "Staphylococcus aureus [21]", "value": 1, "unit": "µg/mL"}, {"measurement": "concentration at 40 min", "setting": "[22]", "value": 15600, "unit": "ng/mL"}, {"measurement": "MIC", "setting": "[23]", "value": 8, "unit": "µg/mL"}, {"measurement": "AUC", "setting": "Canis familiaris [24]", "value": 9330, "unit": "ng·h/mL"}, {"measurement": "dose excreted", "setting": "[25]", "value": 36, "unit": "%"}, {"measurement": "AUC", "setting": "[26]", "value": 2170, "unit": "ng·h/mL"}, {"measurement": "MIC", "setting": "[27]", "value": 1, "unit": "µg/mL"}, {"measurement": "MIC", "setting": "Staphylococcus aureus [28]", "value": 2, "unit": "µg/mL"}, {"measurement": "MIC", "setting": "Streptococcus pyogenes [29]", "value": 0.25, "unit": "µg/mL"}, {"measurement": "half-life", "setting": "[30]", "value": 23.5, "unit": "min"}]}]}
